Assay results published in ChEMBL document CHEMBL1141109, “Synthesis of an estrogen receptor beta-selective radioligand: 5-[18F]fluoro-(2R,3S)-2,3-bis(4-hydroxyphenyl)pentanenitrile and comparison of in vivo distribution with 16alpha-[18F]fluoro-17beta-estradiol” (J Med Chem, 2005).

Legend:
Mus musculus [1] = species on record: Mus musculus; assay: Serum estradiol level in nonestrus mouse BALB/c cell line; (n=3)
Mus musculus [2] = species on record: Mus musculus; assay: Serum estradiol level in estrus estrogen receptor beta mouse; (n=3); type: functional, organism-based
Method in brief: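 Serum was collected and sent to an outside laboratory for radioimmunoassay using reagents intended for human serum. […] Results are in pg/mL as mean ± SD, with three samples per mouse.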

Level (Mus musculus [2]): 43.8 pg/mL
SMILES: C[C@]12CC[C@@H]3c4ccc(O)cc4CC[C@H]3[C@@H]1CC[C@@H]2O
Level (Mus musculus [1]): 28.7 pg/mL
